Tn7 DDE FP – DD(E)-Tn7 binding inhibition, primary FP screen | AID 720508 | P02675 | actives 0.13% (n = 370,000) | inhibition, % at 8.3 µM | FP displacement of FITC-Tn7 peptide from fibrin DD(E); 0% = median of compound wells per plate;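 active = inhibition above the mean of compounds falling within the control limits plus 3 SD of them, cut at about 14% in these data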;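 also: 0% = plate median of compound wells and 100% = 10 µM Aha-Tn7 peptide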
Target sequence (P02675 whole entry, looked up): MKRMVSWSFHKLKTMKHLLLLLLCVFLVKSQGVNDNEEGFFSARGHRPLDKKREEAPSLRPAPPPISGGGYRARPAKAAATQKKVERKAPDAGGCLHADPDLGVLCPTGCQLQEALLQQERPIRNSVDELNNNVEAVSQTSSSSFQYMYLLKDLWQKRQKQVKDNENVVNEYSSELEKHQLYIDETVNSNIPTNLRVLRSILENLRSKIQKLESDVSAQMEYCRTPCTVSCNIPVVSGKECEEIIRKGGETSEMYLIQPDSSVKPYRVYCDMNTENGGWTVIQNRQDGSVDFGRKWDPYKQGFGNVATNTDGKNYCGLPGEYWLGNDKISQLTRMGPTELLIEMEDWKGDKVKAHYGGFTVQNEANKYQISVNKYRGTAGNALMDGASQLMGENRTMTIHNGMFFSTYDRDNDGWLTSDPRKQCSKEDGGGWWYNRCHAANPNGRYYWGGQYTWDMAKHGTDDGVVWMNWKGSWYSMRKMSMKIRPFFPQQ
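Test system: human clot-derived fibrin DD(E) complex / Quantity: 2 µM final DD(E) protein / Incubation: 10 min plus 3 h, room temperature / Measured by: fluorescence polarization / Benchmarks: high control of 10 µM Aha-Tn7 peptide / Replicates: singlicate testing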
DAGLB inh – diacylglycerol lipase beta (human) inhibition. actives 0.059% (n = 340,000). inhibition, % at 5.17 µM. HEK293T DAGLB membrane lysate, EnzChek fluorogenic substrate. AID 504411. Q8NCG7; in the data active = inhibition above about 34%;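 also: 0% = enzyme with vehicle and 100% = wells lacking enzyme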
H9c2 TAG inh – reduces triacylglycerol accumulation in H9c2 cells | Nile Red lipid (TAG) fluorescence; cells loaded with 200 µM oleic acid | inhibition, % at 12.5 µM | actives 0.66% (n = 230,000) | AID 651582;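 active = pattern-corrected inhibition of lipid staining of at least 50% with the nuclear-stain viability signal not falling by more than 50%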;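 also: 0% = DMSO wells and 100% = triacsin C control wells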
Tn6 DDE FP – inhibitors of Tn6 peptide binding to human fibrin DD(E) | Fibrin DD(E) TRITC-Tn6 fluorescence polarization displacement | actives 0.21% (n = 370,000) | inhibition, % at 8.3 µM | P02675;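 active = inhibition above a per-campaign cutoff: mean of compounds within control limits plus 3 SD, cut at about 15% in these data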;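 also: 0% = median of all compound wells on the plate and 100% = blocking peptide control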
MT1-MMP act inh – inhibitors of human MT1-MMP activation; P50281; HT1080 RFP-PRO-GFP cells, GFP/RFP ratio fluorescence, overnight; percent of plate control window, DMSO zero; GFP/RFP ratio change, % at 20 µM; actives 0.061% (n = 360,000); AID 651647;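 active = GFP/RFP ratio change of at least 30% with cell ATP level not reduced by more than half and red fluorescence within 50% of control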
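Compound: 20 µM single dose, 1% DMSO / System: HT1080 RFP-PRO-GFP cells / Controls: DMSO and RFP-L50D-GFP cell wells / Read-out basis: GFP/RFP fluorescence ratio / Schedule: overnight compound exposure at 37 °C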
H9c2 protect – modulators protecting cardiomyocytes from myocardial damage; H9c2 cardiomyocytes, H2O2 injury protection, ATPLite, 2 h; protection from H2O2 cell death, % at 20 µM; actives 0.63% (n = 360,000);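 active = compounds giving at least 50% protection of heart cells from peroxide-induced death in the single-dose screen, raw or plate-pattern-corrected value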;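 also: 0% = DMSO wells with peroxide and 100% = DMSO wells without peroxide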
Tn6 DDE ctr – counter-screen for inhibitors of Tn6 peptide binding to fibrin DD(E); shares compounds with Tn6 DDE FP; TRITC-Tn6 fluorescence polarization displacement; 0% = median of compound wells, not DMSO; inhibition, % at 8.3 µM; actives 2% (n = 680); AID 720621;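 active = inhibition above the mean of test compounds lying between the control limits plus 3 SD of those, cut at about 14% in these data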;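 also: 0% = median of compound wells and 100% = wells with Aha-Tn7 blocking peptide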
DDE Tn6 confirm – DD(E)-Tn6 binding inhibition, FP confirmation; inhibition, % at 8.3 µM; shares compounds with Tn6 DDE FP; actives 10% (n = 680); AID 720631; FP displacement of TRITC-Tn6 peptide from DD(E); 0% = per-plate median of test wells;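 active = inhibition above the mean of compounds lying within the control limits plus 3 SD, cut at about 16% in these data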;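 also: 100% = high control wells holding a competing inhibitor peptide at 10 µM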
* hit, by the source's call; . = no result given. Hits are enriched below; roughly 1.4% of the tested compounds scored in any of these assays.

SMILES	Tn7 DDE FP	DAGLB inh	H9c2 TAG inh	Tn6 DDE FP	MT1-MMP act inh	H9c2 protect	Tn6 DDE ctr	DDE Tn6 confirm
COC(=O)c1cc(-c2ccc(C)cc2)c(=O)n2c1CCC2	-1	.	.	2	.	.	.	.
O=C(Nc1ccc(Cl)cn1)C1CCN(c2ncnc3c2nc2n3CCCCC2)CC1	-1	1	.	17*	8	-11	-3	-3
CN(Cc1ccco1)S(=O)(=O)c1ccc2c(c1)CCN2C(=O)CC(C)(C)C	3	.	.	2	.	.	.	.
Cn1cccc1C(=O)NC(=O)COC(=O)CCNS(=O)(=O)c1ccc(Cl)cc1	3	0	5	16*	2	-7	4	-5
COC(=O)CCC(=O)OC1(C)C(=O)C=C2C=C(C3CC3)N(C3CCCC3)C=C2C1=O (centres undefined)	-7	-2	20	20*	1	5	-6	-9
CCc1ccc(NC(=S)Nc2cc(OC)c(NC(=O)C(C)C)cc2OC)cc1	-5	-3	-5	25*	2	-7	2	2
Cc1nnc2sc(-c3cccc4ccccc34)nn12	-1	0	10	17*	-2	-4	-7	-10
CC(=O)CC[C@@H]1CC[C@]2(CCCN(C(=O)c3ccccc3)C2)O1	-4	.	.	6	.	.	.	.
COc1ccc(CNC(=O)C[C@H]2C[C@H](C(=O)N3CCOCC3)[C@@]3(CCC4CCCC4)c4[nH]c5cc(-c6ccco6)ccc5c4CCN3C2=O)cc1OC	6	4	23	16*	-7	-12	7	3
CCNc1ccccc1CP(=O)(c1ccccc1)c1ccccc1O (centres undefined)	10	.	.	21*	.	.	4	-9
O=C1CC(c2cccc(Cl)c2)Cc2nc(N3CCN(c4ccccc4)CC3)ncc21 (centres undefined)	0	-3	34	3	-1	-13	.	.
O=C(CN1C2CCCC1CC(NC(=O)C1CCCCC1)C2)NCc1ccc(F)cc1 (centres undefined)	-3	-3	12	16*	-1	-1	1	-3
COC(=O)c1ccc2c(c1)C(C)(C)C(/C=C/c1ccc(O)cc1)=[N+]2C	-28	7	.	64*	86	-17	-44	-25
CCC(C)NC(=O)c1csc2c1CCCCC2 (centres undefined)	4	-2	6	19*	5	-2	1	2
O=C(O)c1ccccc1Sc1c([N+](=O)[O-])cc(C(F)(F)F)cc1[N+](=O)[O-]	12	6	-5	35*	2	-3	0	0
COC(=O)[C@H](C(C)C)N1CCc2nnn(CC3CCCCC3)c2-c2cc(F)ccc2S1(=O)=O	7	.	.	7	.	.	.	.
CCC(C)[C@H](NC(=O)C1COC(O)([C@H](Cc2ccccc2)NC(=O)[C@@H](NC(=O)OCc2ccccc2)C(C)C)CN1C)C(=O)N[C@H](C(=O)OC)C(C)C (some centres undefined)	5	.	.	-3	.	.	.	.
CCCCCCCCN1C(=O)[C@@H](CC(=O)NCc2ccc(C)o2)C[C@@]2(C(=O)OC)C1=C[C@H](C(C)C)O[C@@H]2C1CC1	-8	.	.	-3	.	.	.	.
Cc1c(N=Cc2c(O)n(C)c(=O)c3ccccc23)c(=O)n(-c2ccccc2)n1C	.	-2	.	.	-9	32	.	.
CCOc1ccc(-n2c(SCC(=O)Nc3ccccc3-c3ccccc3)nnc2-c2ccccc2)cc1	2	.	.	0	.	.	.	.
O=C(CCNC(=O)N1CC(=O)Nc2ccccc21)NCc1cccc(C(F)(F)F)c1	7	2	7	0	-1	-3	.	.
COC(=O)[C@]12C=CCN1[C@H](c1ccc(C(F)(F)F)cc1)c1c(c3ccccc3n1S(=O)(=O)c1ccc(C)cc1)C2	-9	.	.	17*	.	.	2	4
COCCCN1C(=O)[C@H](CC(=O)NCc2cccs2)[C@]2(C(=O)OC)CCCCC=C12	9	.	.	4	.	.	.	.
Cc1cc(C(=O)Nc2ccc(S(=O)(=O)N3CCCC3)cc2)cs1	1	-2	.	16*	1	-4	-5	-11

Assay outcomes from PubChem.
